This is an account of results in ChEMBL document CHEMBL4251591, “Primaquine hybrids as promising antimycobacterial and antimalarial agents” (Eur J Med Chem, 2018).

What all share (format): functional
Test [1] relates to Mycobacterium tuberculosis. The test can be described thus: Antimycobacterial activity against Mycobacterium tuberculosis H37Ra ATCC 25177 after 7 days by Alamar Blue assay. Conditions: H37Ra ATCC 25177, 168 h. A digest of the protocol:
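Log-phase culture washed and resuspended in supplemented Middlebrook 7H9GC broth, adjusted to McFarland No. 1, then diluted 1:20. Equal volumes of culture and DMSO-prepared compound dilutions were tested in duplicate for 7 days. 10% AlamarBlue was added, with 570/600 nm readings for background and after 24 h reincubation. Blue meant no growth, pink meant growth. MIC was the lowest concentration without visible growth.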
In general terms: The colour change of resazurin is a common sign of viable cells or microbes.

Test [2] concerns Mycobacterium avium complex sp. The test can be described thus: Antimycobacterial activity against Mycobacterium avium complex CIT19/06 clinical isolate after 5 days by Alamar Blue assay. As to conditions: CIT19/06, 120 h.
The subject of a further test is Mycobacterium avium. In words: Antimycobacterial activity against Mycobacterium avium subsp. paratuberculosis CIT03 clinical isolate after 11 days by Alamar Blue assay. Conditions: CIT03, 264 h.

In brackets after ≈: the same amount, converted by molar mass.

Regarding `COc1cc(NC(C)CCCNC(=O)/C=C/c2ccccc2)c2ncccc2c1` (centres undefined), the MIC (in general, the lowest concentration found to suppress growth) in test [1] came to 16 µg/mL (≈ 41.1 µM); in test [2], 32 µg/mL (≈ 82.2 µM); in the test with Mycobacterium avium, 16 µg/mL (≈ 41.1 µM).
On to `COc1cc(NC(C)CCCNC(=O)/C=C/c2ccc(Cl)cc2)c2ncccc2c1` (centres undefined), for which the MIC worked out at 64 µg/mL (≈ 151 µM) in test [1], 128 µg/mL (≈ 302 µM) in test [2] and 64 µg/mL (≈ 151 µM) against Mycobacterium avium.
Take `COc1cc(NC(C)CCCNC(=O)NNC(=O)NCCCO)c2ncccc2c1` (centres undefined): the MIC (in test [1]; in test [2]; in the test on Mycobacterium avium) was 256 µg/mL (≈ 612 µM) in each case.
For the compound `COc1cc(NC(C)CCCNC(=O)NNC(=O)NCCCCCO)c2ncccc2c1` (centres undefined), the MIC (in test [1]; in test [2]; in the test with Mycobacterium avium) was 256 µg/mL (≈ 573 µM) each time.
Take `COc1cc(NC(C)CCCNC(=O)NNC(=O)N(CCO)CCO)c2ncccc2c1` (centres undefined): the minimal inhibitory concentration (MIC) (in test [1]; in test [2]; against Mycobacterium avium) was 256 µg/mL (≈ 571 µM) throughout.
As to `COc1cc(NC(C)CCCNC(=O)NC(c2ccccc2)c2ccc(Cl)cc2)c2ncccc2c1` (centres undefined), the minimum inhibitory concentration (MIC) (in test [1]; in test [2]; with Mycobacterium avium) was 128 µg/mL (≈ 254 µM) throughout.
`COc1cc(NC(C)CCCNC(=O)Nc2ccc(Cl)c(C(F)(F)F)c2)c2ncccc2c1` (centres undefined): the MIC (in test [1]; in test [2]; in the test on Mycobacterium avium) was 16 µg/mL (≈ 33.3 µM) each time.
As to `COc1cc(NC(C)CCCNC(=O)NN)c2ncccc2c1` (centres undefined), the minimal inhibitory concentration (MIC) (in test [1]; in test [2]; against Mycobacterium avium) was 32 µg/mL (≈ 101 µM) each time.
Regarding `COc1cc(NC(C)CCCNC(=O)NNC(=O)Nc2cccc(O)c2)c2ncccc2c1` (centres undefined), the minimal inhibitory concentration (MIC) in test [1] worked out at 128 µg/mL (≈ 283 µM); in test [2], 256 µg/mL (≈ 566 µM); against Mycobacterium avium, 128 µg/mL (≈ 283 µM).
In the case of `COc1cc(NC(C)CCCNC(=O)NNC(=O)Nc2ccc(O)cc2)c2ncccc2c1` (centres undefined), the MIC in test [1] was found to be 128 µg/mL (≈ 283 µM); in test [2], 256 µg/mL (≈ 566 µM); with Mycobacterium avium it was 128 µg/mL (≈ 283 µM).
Regarding `COc1cc(NC(C)CCCNC(=O)Nc2ccc(Cl)cc2)c2ncccc2c1` (centres undefined), the values for the MIC (in test [1]; in test [2]; in the test with Mycobacterium avium) were 16 µg/mL (≈ 38.7 µM), 64 µg/mL (≈ 155 µM) and 32 µg/mL (≈ 77.5 µM), respectively.
Take `COc1cc(NC(C)CCCNC(=O)NNC(=O)NCCc2ccccc2)c2ncccc2c1` (centres undefined): the results for the MIC (in test [1]; in test [2]; against Mycobacterium avium) were 128 µg/mL (≈ 276 µM), 256 µg/mL (≈ 551 µM) and 128 µg/mL (≈ 276 µM), respectively.
Turning to `COc1cc(NC(C)CCCNC(=O)/C=C/c2cccc(C(F)(F)F)c2)c2ncccc2c1` (centres undefined), the MIC in test [1] came out at 32 µg/mL (≈ 69.9 µM); in test [2], 128 µg/mL (≈ 280 µM); against Mycobacterium avium it was 32 µg/mL (≈ 69.9 µM).
As to `COc1cc(NC(C)CCCNC(=O)NNC(=O)NCc2ccccc2)c2ncccc2c1` (centres undefined), the minimal inhibitory concentration (MIC) in test [1] is 128 µg/mL (≈ 284 µM); in test [2], 256 µg/mL (≈ 568 µM); against Mycobacterium avium, 128 µg/mL (≈ 284 µM).
For `COc1cc(NC(C)CCCNC(=O)/C=C/c2ccc(C(F)(F)F)cc2)c2ncccc2c1` (centres undefined), the values for the MIC (in test [1]; in test [2]; against Mycobacterium avium) were 32 µg/mL (≈ 69.9 µM), 128 µg/mL (≈ 280 µM) and 64 µg/mL (≈ 140 µM), respectively.
For `COc1cc(NC(C)CCCNC(=O)/C=C/c2ccc3c(c2)OCO3)c2ncccc2c1` (centres undefined), in that order: 64 µg/mL (≈ 148 µM), 64 µg/mL (≈ 148 µM) and 64 µg/mL (≈ 148 µM).
For `COc1cc(NC(C)CCCNC(=O)NC2CCCCC2)c2ncccc2c1` (centres undefined), in that order: 16 µg/mL (≈ 41.6 µM), 32 µg/mL (≈ 83.2 µM) and 16 µg/mL (≈ 41.6 µM).
For `COc1cc(NC(C)CCCNC(=O)NC2CCCC2)c2ncccc2c1` (centres undefined), in that order: 16 µg/mL (≈ 43.2 µM), 32 µg/mL (≈ 86.4 µM) and 16 µg/mL (≈ 43.2 µM).
With `COc1cc(NC(C)CCCNC(=O)NCc2ccncc2)c2ncccc2c1` (centres undefined), the MIC (in test [1]; in test [2]; with Mycobacterium avium) was 32 µg/mL (≈ 81.3 µM) each time.
With `COc1cc(NC(C)CCCNC(=O)NCCO)c2ncccc2c1` (centres undefined), the figures for the MIC (in test [1]; in test [2]; against Mycobacterium avium) were 32 µg/mL (≈ 92.4 µM), 64 µg/mL (≈ 185 µM) and 64 µg/mL (≈ 185 µM), respectively.
For `COc1cc(NC(C)CCCNC(=O)NCCCO)c2ncccc2c1` (centres undefined), the MIC (in test [1]; in test [2]; in the test with Mycobacterium avium) was 64 µg/mL (≈ 178 µM) in each case.
In the case of `O=C(O)c1cn(C2CC2)c2cc(N3CCNCC3)c(F)cc2c1=O` [CIPROFLOXACIN], in test [1], the MIC was 16 µg/mL (≈ 48.3 µM).
